Experimental data published in ChEMBL document CHEMBL2413065, “Design and synthesis of bicyclic heterocycles as potent γ-secretase modulators” (Bioorg Med Chem Lett, 2013).
One block for each molecule: values may come before it. Calls of active or inactive are those of the source. The calls are words filed in the database; no cut-off is given here.

Key:
hERG (KCNH2) = hERG (KCNH2) (Homo sapiens, UniProt Q12809); assay: Inhibition of human ERG at 3 uM by Patch-Xpress assay
Cytochrome P450 2D6 = Cytochrome P450 2D6 (Homo sapiens, UniProt P10635); assay: Inhibition of CYP2D6 (unknown origin)
Cytochrome P450 1A2 = biological target: T1, Cytochrome P450 1A2 (Homo sapiens, UniProt P05177); assay: Inhibition of CYP1A2 (unknown origin)
T1 sequence (P05177 whole entry): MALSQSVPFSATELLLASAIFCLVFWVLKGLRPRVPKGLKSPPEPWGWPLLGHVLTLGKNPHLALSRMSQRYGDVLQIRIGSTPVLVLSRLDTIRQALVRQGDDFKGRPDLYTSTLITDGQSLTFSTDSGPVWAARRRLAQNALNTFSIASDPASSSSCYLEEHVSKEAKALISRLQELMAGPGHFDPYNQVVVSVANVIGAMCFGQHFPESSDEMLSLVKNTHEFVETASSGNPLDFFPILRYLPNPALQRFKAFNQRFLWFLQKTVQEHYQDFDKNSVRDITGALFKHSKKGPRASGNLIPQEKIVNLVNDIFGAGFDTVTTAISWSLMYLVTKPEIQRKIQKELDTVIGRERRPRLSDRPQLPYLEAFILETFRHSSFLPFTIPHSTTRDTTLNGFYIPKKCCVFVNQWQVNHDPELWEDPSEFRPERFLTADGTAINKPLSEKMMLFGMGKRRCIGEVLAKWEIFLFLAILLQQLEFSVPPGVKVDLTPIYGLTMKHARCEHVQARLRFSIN

Cytochrome P450 3A4 = Cytochrome P450 3A4 (Homo sapiens, UniProt P08684); assay: Inhibition of CYP3A4 (unknown origin)
Cytochrome P450 2C19 = Cytochrome P450 2C19 (Homo sapiens, UniProt P33261); assay: Inhibition of CYP2C19 (unknown origin)
Cytochrome P450 2C9 = Cytochrome P450 2C9 (Homo sapiens, UniProt P11712); assay: Inhibition of CYP2C9 (unknown origin)
[1] = Drug metabolism in human liver microsomes at 1 uM after 15 mins; format: ADME, Microsome; conditions: read-out: Drug metabolism
In short: (§1)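 Compound at 1 μM was incubated with human or mouse liver microsomes for 15 min. The value is the % of compound metabolized.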

[2] = Drug metabolism in mouse liver microsomes at 1 uM after 15 mins; format: ADME, Microsome; conditions: read-out: Drug metabolism; in short: as §1
[3] = biological target: Voltage-gated inwardly rectifying potassium channel KCNH2 (Homo sapiens, UniProt Q12809); assay: Binding affinity to human ERG
Mus musculus [4] = assay: Antialzheimer activity in mouse assessed as reduction of amyloid beta-42 level at 30 mg/kg, po after 4 hrs by ELISA; format: functional
In short: (§2)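 Mice dosed orally at 30 mg/kg, n = 6. Brain Aβ peptides were measured by ELISA 4 h after dosing. Values are given as % change versus untreated animals.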

[5] = Ratio of drug level in brain to plasma in mouse at 30 mg/kg, po after 4 hrs; format: ADME, organism-based; parameters: dose 30 mg/kg, route oral; conditions: read-out: BPR
In short: (§3)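 Mice received 30 mg/kg orally. Plasma and brain were sampled at 4 h and analysed for compound by a qualified research LC-MS/MS method. The brain/plasma ratio was calculated from the two concentrations.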

[6] = Plasma concentration in mouse at 30 mg/kg, po after 4 hrs; format: ADME, organism-based; parameters: dose 30 mg/kg, route oral; in short: as §3
[7] = Drug level in mouse brain at 30 mg/kg, po after 4 hrs; format: ADME, organism-based; parameters: dose 30 mg/kg, route oral; conditions: read-out: Drug uptake; in short: as §3
Gamma-secretase [8] = assay: Modulation of gamma-secretase (unknown origin) assessed as reduction of amyloid beta 42 level; format: protein-complex assay, Homo sapiens
Mus musculus [9] = assay: Effect in mouse assessed as increase of amyloid beta 38 level at 30 mg/kg, po after 4 hrs by ELISA
[10] = Fraction unbound in human plasma; format: ADME, cell-free
In short: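 Unbound fraction in human plasma, determined as binding to human plasma proteins.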

[11] = Fraction unbound in rat brain; format: ADME, tissue-based
In short: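 Unbound fraction in rat brain tissue, expressed as %.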

Mus musculus [12] = assay: Antialzheimer activity in mouse assessed as reduction of total amyloid beta level at 30 mg/kg, po after 4 hrs by ELISA; format: functional; in short: as §2
Gamma-secretase [13] = assay: Modulation of gamma-secretase (unknown origin); format: protein-complex assay, Homo sapiens
[14] = Plasma concentration in dog at 20 mg/kg, po after 8 hrs; format: ADME, organism-based, Canis lupus familiaris; parameters: dose 20 mg/kg, route oral
In short: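 Dogs received 20 mg/kg orally. Plasma compound concentration was measured at 8 h and reported in ng/mL and μM.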

Canis familiaris [15] = assay: Hepatotoxicity in dog assessed as effect on bilirubin and alanine transaminase level at 20 mg/kg, po; format: toxicity, organism-based, Canis lupus familiaris; parameters: dose 20 mg/kg, route oral; conditions: in vivo
Canis familiaris [16] = assay: Antialzheimer activity in dog assessed as increase of amyloid beta 38 level in cerebrospinal fluid at 20 mg/kg, po after 8 hrs by ELISA; format: functional, Canis lupus familiaris
In short: (§4)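 Dogs received 20 mg/kg orally. CSF Aβ42 and Aβ38 were measured 8 h after dosing and expressed as % change.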

Canis familiaris [17] = assay: Antialzheimer activity in dog assessed as reduction of amyloid beta 42 level in cerebrospinal fluid at 20 mg/kg, po after 8 hrs by ELISA; format: functional; conditions: Canis lupus familiaris; in short: as §4

Sequence of Cytochrome P450 2C9 (P11712 whole entry): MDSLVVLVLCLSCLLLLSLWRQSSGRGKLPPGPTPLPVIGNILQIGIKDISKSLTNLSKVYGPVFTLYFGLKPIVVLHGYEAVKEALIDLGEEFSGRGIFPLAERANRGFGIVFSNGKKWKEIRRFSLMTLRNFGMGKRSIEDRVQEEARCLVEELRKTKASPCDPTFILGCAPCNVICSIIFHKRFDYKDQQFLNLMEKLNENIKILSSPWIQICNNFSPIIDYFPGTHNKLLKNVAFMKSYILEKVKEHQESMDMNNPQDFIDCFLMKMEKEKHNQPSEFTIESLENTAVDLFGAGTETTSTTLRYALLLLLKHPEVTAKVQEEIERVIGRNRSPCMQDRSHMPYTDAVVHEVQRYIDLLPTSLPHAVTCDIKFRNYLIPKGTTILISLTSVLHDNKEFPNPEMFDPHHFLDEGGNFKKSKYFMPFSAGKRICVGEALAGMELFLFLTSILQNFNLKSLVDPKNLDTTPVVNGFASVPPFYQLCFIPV
Sequence of Cytochrome P450 2D6 (P10635 whole entry): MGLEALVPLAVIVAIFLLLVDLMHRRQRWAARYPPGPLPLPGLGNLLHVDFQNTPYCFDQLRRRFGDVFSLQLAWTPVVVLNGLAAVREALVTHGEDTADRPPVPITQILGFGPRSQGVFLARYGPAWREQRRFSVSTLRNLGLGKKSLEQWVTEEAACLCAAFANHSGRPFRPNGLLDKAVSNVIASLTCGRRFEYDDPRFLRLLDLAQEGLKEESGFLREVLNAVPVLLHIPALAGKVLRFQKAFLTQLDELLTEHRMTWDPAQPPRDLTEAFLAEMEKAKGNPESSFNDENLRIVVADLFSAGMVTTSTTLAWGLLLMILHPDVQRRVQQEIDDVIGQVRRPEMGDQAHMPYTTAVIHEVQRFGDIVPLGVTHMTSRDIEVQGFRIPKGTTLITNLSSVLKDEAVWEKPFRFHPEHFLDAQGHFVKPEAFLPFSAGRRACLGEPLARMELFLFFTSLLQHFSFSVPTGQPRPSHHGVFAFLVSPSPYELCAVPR
Sequence of hERG (KCNH2) (Q12809 whole entry): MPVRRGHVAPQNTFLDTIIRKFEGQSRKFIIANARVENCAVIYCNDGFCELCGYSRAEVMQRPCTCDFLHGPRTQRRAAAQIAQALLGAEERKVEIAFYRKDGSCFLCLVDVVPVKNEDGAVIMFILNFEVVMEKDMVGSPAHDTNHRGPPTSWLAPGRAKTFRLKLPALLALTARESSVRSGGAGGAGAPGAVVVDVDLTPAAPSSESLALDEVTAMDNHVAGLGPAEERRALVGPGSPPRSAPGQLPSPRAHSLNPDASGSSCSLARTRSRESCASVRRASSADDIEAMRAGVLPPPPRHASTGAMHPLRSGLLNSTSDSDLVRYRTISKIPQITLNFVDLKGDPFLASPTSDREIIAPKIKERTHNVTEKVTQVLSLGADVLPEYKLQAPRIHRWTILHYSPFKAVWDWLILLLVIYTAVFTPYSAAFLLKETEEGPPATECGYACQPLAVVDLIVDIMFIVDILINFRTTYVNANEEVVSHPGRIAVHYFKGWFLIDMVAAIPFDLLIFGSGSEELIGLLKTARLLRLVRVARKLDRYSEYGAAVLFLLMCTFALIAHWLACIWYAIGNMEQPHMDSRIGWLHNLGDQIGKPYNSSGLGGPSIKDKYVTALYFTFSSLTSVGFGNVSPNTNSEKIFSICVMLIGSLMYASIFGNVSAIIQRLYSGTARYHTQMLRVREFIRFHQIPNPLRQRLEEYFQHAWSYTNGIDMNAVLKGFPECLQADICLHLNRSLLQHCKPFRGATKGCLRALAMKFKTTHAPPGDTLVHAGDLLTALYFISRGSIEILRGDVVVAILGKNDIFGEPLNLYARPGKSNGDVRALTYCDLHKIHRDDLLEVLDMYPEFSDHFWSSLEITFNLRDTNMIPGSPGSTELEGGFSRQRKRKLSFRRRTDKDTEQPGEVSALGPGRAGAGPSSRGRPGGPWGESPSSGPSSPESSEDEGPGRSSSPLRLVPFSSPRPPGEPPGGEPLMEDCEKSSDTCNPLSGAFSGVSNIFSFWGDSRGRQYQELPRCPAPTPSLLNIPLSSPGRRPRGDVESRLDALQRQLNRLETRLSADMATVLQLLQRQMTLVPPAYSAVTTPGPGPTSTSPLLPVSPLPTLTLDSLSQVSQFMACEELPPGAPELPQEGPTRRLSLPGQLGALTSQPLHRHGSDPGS
Sequence of Voltage-gated inwardly rectifying potassium channel KCNH2 (Q12809 whole entry): as above
Sequence of Cytochrome P450 3A4 (P08684 whole entry): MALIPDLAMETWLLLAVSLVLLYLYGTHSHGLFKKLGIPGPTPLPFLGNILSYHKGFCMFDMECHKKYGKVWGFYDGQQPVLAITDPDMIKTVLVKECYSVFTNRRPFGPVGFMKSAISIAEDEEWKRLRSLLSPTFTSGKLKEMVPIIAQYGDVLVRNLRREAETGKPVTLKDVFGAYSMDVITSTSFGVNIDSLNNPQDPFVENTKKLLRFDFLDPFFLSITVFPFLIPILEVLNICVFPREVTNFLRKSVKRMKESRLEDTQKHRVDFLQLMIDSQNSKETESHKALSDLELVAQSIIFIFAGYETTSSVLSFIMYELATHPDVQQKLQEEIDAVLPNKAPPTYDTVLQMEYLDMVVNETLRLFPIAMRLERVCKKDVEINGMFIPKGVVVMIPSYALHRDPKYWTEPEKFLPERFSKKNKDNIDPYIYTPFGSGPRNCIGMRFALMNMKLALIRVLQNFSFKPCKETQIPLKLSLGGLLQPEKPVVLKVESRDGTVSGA
Sequence of Cytochrome P450 2C19 (P33261 whole entry): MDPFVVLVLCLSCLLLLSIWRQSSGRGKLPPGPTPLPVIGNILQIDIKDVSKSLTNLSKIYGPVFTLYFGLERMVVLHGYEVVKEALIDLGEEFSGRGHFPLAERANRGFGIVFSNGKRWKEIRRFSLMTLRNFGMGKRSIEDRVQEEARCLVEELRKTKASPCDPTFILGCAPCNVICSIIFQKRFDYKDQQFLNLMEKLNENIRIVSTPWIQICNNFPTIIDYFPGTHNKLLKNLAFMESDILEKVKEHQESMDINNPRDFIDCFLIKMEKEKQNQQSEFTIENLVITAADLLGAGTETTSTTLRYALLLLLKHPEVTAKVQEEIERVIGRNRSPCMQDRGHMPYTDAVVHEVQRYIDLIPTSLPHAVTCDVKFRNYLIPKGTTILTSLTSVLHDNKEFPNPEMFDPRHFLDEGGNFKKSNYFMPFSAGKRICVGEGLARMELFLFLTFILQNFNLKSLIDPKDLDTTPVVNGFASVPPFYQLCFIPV

IC50 (Cytochrome P450 2D6): > 10 µM | IC50 (Cytochrome P450 1A2): > 10 µM | IC50 (Cytochrome P450 3A4): 1.1 µM | IC50 (Cytochrome P450 2C19): 1.52 µM | IC50 (Cytochrome P450 2C9): 8.43 µM | metabolised at […], 1 µM [1]: 5% | metabolised at […], 1 µM [2]: 6% | Kp at 4 h [5]: 0.93 | concentration at 4 h [6]: 3.6 µM | concentration at 4 h [7]: 3.36 µM | IC50 (Gamma-secretase [8]): 0.071 µM
Compound: COc1cc(-c2nc3n(n2)CCO[C@H]3c2ccccc2C(F)(F)F)ccc1-n1cnc(C)c1
inhibition at 3 µM (hERG (KCNH2)): 12% | IC50 [3]: > 10 µM | inhibition in vivo at 30 mg/kg (Mus musculus [4]): 22% | Increase % at 30 mg/kg (Mus musculus [9]): 17%

IC50 (Gamma-secretase [8]): 0.447 µM
Compound: COc1cc(-c2nc3n(n2)CCC[C@@H]3c2ccc(F)cc2C)ccc1-n1cnc(C)c1
IC50 [3]: 0.794 µM

IC50 (Gamma-secretase [8]): 0.85 µM
Compound: COc1cc(-c2nc(Cc3ccc(F)cc3)n(C)n2)ccc1-n1cnc(C)c1

fraction unbound [10]: 0.027 | fraction unbound [11]: 0.0092 | IC50 (Cytochrome P450 2D6): > 10 µM | IC50 (Cytochrome P450 1A2): > 10 µM | IC50 (Cytochrome P450 3A4): 6.94 µM | IC50 (Cytochrome P450 2C19): 9.24 µM | IC50 (Cytochrome P450 2C9): 5.66 µM | metabolised at […], 1 µM [1]: 41% | metabolised at […], 1 µM [2]: 9% | Kp at 4 h [5]: 0.5 | concentration at 4 h [6]: 9.8 µM | concentration at 4 h [7]: 4.8 µM | IC50 (Gamma-secretase [8]): 0.04 µM
Compound: COc1cc(-c2nc3n(n2)CCC[C@H]3c2ccc(F)cc2C)ccc1-n1cnc(C)c1
inhibition at 3 µM (hERG (KCNH2)): 28% | inhibition (Mus musculus [12]): inactive | IC50 [3]: 7.9 µM | inhibition in vivo at 30 mg/kg (Mus musculus [4]): 49% | Increase % at 30 mg/kg (Mus musculus [9]): 59%

Kp at 4 h [5]: 0.22 | concentration at 4 h [6]: 11.9 µM | concentration at 4 h [7]: 2.7 µM | IC50 (Gamma-secretase [13]): 0.158 µM
Compound: COc1cc(C(=O)NCc2cccc(-c3ccccc3)c2)ccc1-n1cnc(C)c1
inhibition in vivo at 30 mg/kg (Mus musculus [12]): 3% | inhibition in vivo at 30 mg/kg (Mus musculus [4]): 12%

IC50 (Gamma-secretase [8]): 5.75 µM
Compound: COc1cc(-c2nc(-c3ccc(F)cc3)nn2C)ccc1-n1cnc(C)c1

IC50 (Gamma-secretase [8]): 2.6 µM
Compound: COc1cc(C(=O)N[C@@H](C)c2ccc(F)cc2)ccc1-n1cnc(C)c1

IC50 (Gamma-secretase [8]): 0.093 µM
Compound: COc1cc(-c2nc3n(n2)CCCC3c2ccc(F)cc2C)ccc1-n1cnc(C)c1 (racemic)

IC50 (Gamma-secretase [8]): 0.62 µM
Compound: COc1cc(-c2nc(-c3ccc(F)cc3)n(C)n2)ccc1-n1cnc(C)c1

IC50 (Gamma-secretase [8]): 1.29 µM
Compound: COc1cc(-c2nnc(-c3ccc(F)cc3)[nH]2)ccc1-n1cnc(C)c1

concentration at 8 h [14]: 19 µM | fraction unbound [10]: 0.085 | fraction unbound [11]: 0.022 | IC50 (Cytochrome P450 2D6): > 10 µM | IC50 (Cytochrome P450 3A4): > 10 µM | IC50 (Cytochrome P450 2C19): > 10 µM | IC50 (Cytochrome P450 2C9): 8.51 µM | metabolised at […], 1 µM [1]: 10% | metabolised at […], 1 µM [2]: 6% | Kp at 4 h [5]: 0.23 | concentration at 4 h [6]: 12.3 µM | concentration at 4 h [7]: 2.8 µM | IC50 (Gamma-secretase [8]): 0.028 µM
Compound: COc1nc(-c2nc3n(n2)CCC[C@H]3c2ccccc2C(F)(F)F)ccc1-n1cnc(C)c1
Activity (Canis familiaris [15]): Non-toxic | Activity (Canis familiaris [16]): 28% | inhibition in vivo at 20 mg/kg (Canis familiaris [17]): 50% | inhibition in vivo at 30 mg/kg (Mus musculus [4]): 62% | Increase % at 30 mg/kg (Mus musculus [9]): 66%

metabolised at […], 1 µM [1]: 13% | metabolised at […], 1 µM [2]: 7% | Kp at 4 h [5]: 1.29 | concentration at 4 h [6]: 9.7 µM | concentration at 4 h [7]: 12.7 µM | IC50 (Gamma-secretase [8]): 0.024 µM
Compound: COc1cc(-c2nc3n(n2)CCC[C@H]3c2ccccc2C(F)(F)F)ccc1-n1cnc(C)c1
inhibition at 3 µM (hERG (KCNH2)): 11% | IC50 [3]: > 10 µM | inhibition in vivo at 30 mg/kg (Mus musculus [4]): 46% | Increase % at 30 mg/kg (Mus musculus [9]): 44%

IC50 (Gamma-secretase [8]): 0.77 µM
Compound: COc1cc(-c2nc(C)n(-c3ccc(F)cc3)n2)ccc1-n1cnc(C)c1

IC50 (Gamma-secretase [8]): 0.22 µM
Compound: COc1cc(-c2nc3n(n2)CCCC3c2ccc(F)cc2)ccc1-n1cnc(C)c1 (racemic)
